Screens from PubChem BioAssay.
MrgX1 PAM – allosterically activates human MrgX1 receptor signaling. B-score at 10 µM. MrgX1-HEK293, Fluo-4 calcium flux, FDSS; hits give high values. Q96LB2. hit rate 0.63% among 310,000;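 active means plate-corrected calcium response at least 3 library SD above typical, normal starting fluorescence, not activating the receptor alone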;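 further: compound read alongside a low EC10 to EC30 dose of BAM8-22 agonist; peak minus trough fluorescence over baseline measured at the second addition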
Target sequence (Q96LB2 whole entry, looked up): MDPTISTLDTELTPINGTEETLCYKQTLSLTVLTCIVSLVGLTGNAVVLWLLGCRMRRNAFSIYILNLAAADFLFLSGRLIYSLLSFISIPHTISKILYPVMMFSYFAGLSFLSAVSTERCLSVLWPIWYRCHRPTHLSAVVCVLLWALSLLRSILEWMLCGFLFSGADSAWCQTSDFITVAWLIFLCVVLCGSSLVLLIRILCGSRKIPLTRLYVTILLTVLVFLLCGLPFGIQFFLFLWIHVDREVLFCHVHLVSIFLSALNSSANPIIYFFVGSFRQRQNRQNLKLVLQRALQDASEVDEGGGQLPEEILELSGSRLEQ
MrgX1 antagonist – blocks BAM8-22 activation of human MrgX1 receptor. Q96LB2. hit rate 1.3% among 310,000. B-score at 10 µM. MRGX1-HEK293 calcium flux, Fluo-4, BAM8-22 antagonism; hits give low values. AID 588676;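 active means calcium-response B-score plate-corrected more than 3 library SD below zero, starting fluorescence within 5 deviations, no agonist response on first addition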;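 further: peak minus trough fluorescence over baseline after final BAM8-22 challenge near maximal dose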
RGS4 pot – potentiators or activators of RGS4 | HEK293 M3R/inducible RGS4, carbachol calcium flux Fluo4; hits give low values | B-score at 10 µM | hit rate 0.92% among 310,000 | AID 463111;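 active means B-score of the integrated calcium signal more than 4 SD below the library mean, with starting fluorescence not abnormally high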;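 further: negative B-score means reduced calcium response which marks RGS4 activation or potentiation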
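System – HEK293 FlpIn-TREx cells, stable M3R, doxycycline-inducible RGS4 · Reagent – ECmax carbachol challenge · Times – compound preincubation 20 min at room temperature before agonist · Technique – Fluo4 fluorescence kinetic imaging of calcium · Measure – B score of integrated Fluo4 ratio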
RGS4 block – inhibitors of human RGS4; P49798; HEK293 M3R/RGS4 inducible, Fluo-4 calcium flux; hits give high values; triggered by carbachol at its EC20; B-score at 10 µM; hit rate 0.45% among 310,000; AID 463165;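 active means B-score, a plate-corrected calcium signal, over three deviations above library mean, with baseline fluorescence within five deviations of library mean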;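 further: RGS4 expression induced by doxycycline in cells with stable M3 receptor; B-score is computed from the integrated fluorescence ratio over baseline after carbachol; higher B-score means a larger calcium signal and so more RGS4 inhibition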
Target sequence (P49798 whole entry, looked up): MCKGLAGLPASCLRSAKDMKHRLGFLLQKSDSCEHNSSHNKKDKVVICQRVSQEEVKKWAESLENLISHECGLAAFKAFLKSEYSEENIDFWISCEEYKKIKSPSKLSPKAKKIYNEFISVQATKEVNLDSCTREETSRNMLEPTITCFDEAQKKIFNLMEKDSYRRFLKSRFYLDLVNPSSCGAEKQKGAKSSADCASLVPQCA
MrgX1 agonist – agonists of human MrgX1 receptor. MrgX1-HEK293 cells, Fluo-4 calcium fluorescence, agonist mode; hits give high values. B-score at 10 µM. hit rate 0.44% among 310,000. Q96LB2;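 active means calcium response B-score plate-corrected fluorescence ratio at least 3 library SD, with starting fluorescence B-score inside 5 SD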
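times = overnight plating, then 30 min 37 °C plus 30 min room-temperature dye loading | assay system = stable human MrgX1 HEK293 cell line | input = fifteen thousand cells per well | signal = kinetic calcium dye fluorescence, Fluo-4 NW | dosing = compound delivered in addition one of three | read-out = B-scored fluorescence response ratio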
* hit, by the source's call; i = inactive; . = no result shown. Compounds with a hit are over-represented: about 3.5% of the library has one in this group of screens.

SMILES	MrgX1 PAM	MrgX1 antagonist	RGS4 pot	RGS4 block	MrgX1 agonist
CCN(CC)Cc1ccccc1Sc1ccccc1	i	i	-9.2*	i	i
O=C(NCCc1c[nH]c2ccccc12)/C(=C/c1cccnc1)NC(=O)c1cccs1	i	i	i	i	i
COC(=O)c1sc(N2CCCCC2)c(C#N)c1N	i	i	i	i	i
COc1ccc(C(=O)NC(=S)NNC(=O)c2ccc(NC(=O)C(C)C)cc2)cc1	i	-5.8*	i	i	i
CCN(CC)CCC(C)OC(c1ccccc1)c1ccccc1 (configuration not stated)	i	i	-8.7*	i	i
CC(C)C[C@H](NC(=O)c1[nH]cnc1C(=O)Nc1ccc(CNC(=O)OC(C)(C)C)cc1)C(=O)OC(C)(C)C	i	i	-7*	i	i
COC(=O)c1c(NC(=S)Nc2ccc(F)cc2[N+](=O)[O-])sc2c1CCCCC2	8.9*	i	i	i	i
COc1ccccc1N1CC(C(=O)Nc2nnc(SC)s2)CC1=O (configuration not stated)	i	i	i	i	i
CCCCN(C(=O)C(C)Oc1cccc(Cl)c1)c1c(N)n(CCC)c(=O)[nH]c1=O (configuration not stated)	i	-5.1*	i	i	i
Cc1noc(C)c1COC(=O)c1cccc(S(=O)(=O)N2CCOCC2)c1	i	i	i	i	i
CC(OC(=O)Cc1c[nH]c2ccccc12)C(=O)N(C)c1ccccc1 (configuration not stated)	i	i	i	i	i
O=C(Nc1ccc([N+](=O)[O-])cc1)Nc1ccon1	i	-4.6*	i	i	i
Cc1nn(-c2ccc(Cl)nn2)c(=O)c2ccccc12	14*	i	i	i	i
CN1CCCc2cc3c(C(F)(F)F)cc(=O)oc3nc21	i	i	-8*	i	i
N#C/C(=C/c1ccc(F)cc1)C(N)=S	i	i	i	i	28*
CCOc1cc(/C=C2/C(=O)ON=C2C)ccc1O	i	i	i	i	33*
O=C(O)Cc1cn(Cc2cccc(Cl)c2)c2ccccc12	i	i	i	i	i
N#C/C(=C\c1ccccc1)C(=O)N(c1ccccn1)C1CCCCC1	i	i	i	i	33*
O=C(COC(=O)/C=C/c1ccc([N+](=O)[O-])cc1)NCc1ccccc1	i	i	i	i	i
COCCNC(=O)c1ccccc1NC(=O)CCSc1ccccc1	i	i	i	i	i
CC(=O)Nc1ccc(S(=O)(=O)Nc2nc3ccccc3nc2Nc2cccc(O)c2)cc1	i	i	i	i	i
CCCCn1c(Cc2ccccc2)n[nH]c1=S	i	i	-7.4*	i	i
CCOC(=O)C1=C(N)n2c(s/c(=C/c3ccco3)c2=O)=C(C(=O)OC)C1c1ccco1 (configuration not stated)	i	-5.7*	i	i	i
CCOC(=O)/C(C#N)=N/Nc1ccc(S(=O)(=O)N2CCc3ccccc32)cc1	i	-4.5*	i	i	i
CCNC(=S)N(CCCO)Cc1cc2cc3c(cc2[nH]c1=O)OCCO3	i	i	i	i	i
SMILES	MrgX1 PAM	MrgX1 antagonist	RGS4 pot	RGS4 block	MrgX1 agonist
CCN1C(=O)CC2(C[N+]3(C)CCC2CC3)C1=O (configuration not stated)	i	i	-7.2*	i	i
Nc1ccc(N)c(C(=O)O)c1	i	-5.6*	i	i	i
COc1ccc(C2CCCN2C(=S)Nc2cccc(C)c2C)cc1OC (configuration not stated)	i	i	i	i	i
COc1ccc(N(CC(=O)N2CCC(Cc3ccccc3)CC2)S(C)(=O)=O)cc1	i	i	i	i	i
Cc1cccc(-c2cc(C(=O)Nc3ccc4c(c3)OCCO4)c3ccccc3n2)c1	i	i	-7.2*	i	i
CN1CCN(Cc2ccc(Sc3ccc(Cl)cc3)c([N+](=O)[O-])c2)CC1	i	i	-8.3*	i	i
Cc1cccc(C(=O)NC(=S)NNC(=O)c2ccc(Cl)cc2)c1	18*	i	i	i	i
Fc1ccc([C@@H]2CCNC[C@H]2COc2ccc3c(c2)OCO3)cc1	i	i	-7.1*	i	i
Cn1c(=O)c(NCCO)c2c3c(cccc31)C(=O)c1ccccc1-2	i	i	-12*	i	i
Cc1cc(C)cc(N(CCC#N)C(=O)COC(=O)C2CCN(c3ccc(C(F)(F)F)cn3)CC2)c1	i	i	-7*	i	i
CCOc1ccc(CCNC(=O)COC(=O)c2ccc(OC(C)C)cc2)cc1OCC	i	-4.8*	i	i	i
O=Cc1cccn1-c1ccc(O)cc1	i	i	i	i	i
Cc1ccc(CS(=O)(=O)CCC(=O)NCc2ccccc2Cl)cc1	i	i	i	i	i
CCOC(=O)CSc1ccc(C(=O)NCCCN2CCOCC2)cc1[N+](=O)[O-]	i	i	-8.2*	i	i
COC(=O)CCCC1=CC2=CC(=O)C(C)(OC(=O)c3cccs3)C(=O)C2=CN1CCN1CCOCC1 (configuration not stated)	i	i	i	i	i
O=C(NCCc1ccc(C(F)(F)F)cc1)C1CCC(=O)N(CCCN2CCCC2=O)C1 (configuration not stated)	i	i	i	i	i
Cc1cc(C)nc(/N=C(\N)Nc2ccc(S(N)(=O)=O)cc2)n1	i	i	i	i	i
COc1ccc(-c2csc(NC(=O)CSCC(=O)Nc3cc(C)on3)n2)cc1OC	i	i	i	i	29*
COc1ccc(O)c(/C=N/Nc2nc(Nc3ccccc3)nc(-n3nc(C)cc3C)n2)c1	i	i	-8.5*	i	i
CN(CC(=O)Nc1cccc(F)c1)C(=O)c1csc2c1CCCC2	i	i	i	i	i
O=C(CC1Sc2ccccc2NC1=O)Nc1cccnc1 (configuration not stated)	i	i	i	i	i
COc1cccc(NC(=O)C(=O)NCCCN2CCCC2=O)c1	i	i	i	i	i
